Data taken from ChEMBL document CHEMBL2046324, “Synthesis and biological evaluation of 1-arylsulfonyl-5-(N-hydroxyacrylamide)indoles as potent histone deacetylase inhibitors with antitumor activity in vivo” (J Med Chem, 2012).

Key:
cells = assay type: functional, Hep 3B2; details: Homo sapiens, Hep3B, 48 h
Histone deacetylase = assay: Inhibition of HDAC in human HeLa cell nuclear extract after 30 mins by fluorescence microplate reader; assay type: protein assay
Homo sapiens = species on record: Homo sapiens; assay: Selectivity ratio of IC50 for human HDAC1 to IC50 for human HDAC6
MDA-MB-231 = assay: cells; assay type: functional; details: Homo sapiens, MDA-MB-231, 48 h
Histone deacetylase 2 = Histone deacetylase 2 (Homo sapiens, UniProt Q92769); assay: Inhibition of human recombinant HDAC2 after 30 mins by fluorometric assay
Chain of Histone deacetylase 2 (Q92769 whole entry): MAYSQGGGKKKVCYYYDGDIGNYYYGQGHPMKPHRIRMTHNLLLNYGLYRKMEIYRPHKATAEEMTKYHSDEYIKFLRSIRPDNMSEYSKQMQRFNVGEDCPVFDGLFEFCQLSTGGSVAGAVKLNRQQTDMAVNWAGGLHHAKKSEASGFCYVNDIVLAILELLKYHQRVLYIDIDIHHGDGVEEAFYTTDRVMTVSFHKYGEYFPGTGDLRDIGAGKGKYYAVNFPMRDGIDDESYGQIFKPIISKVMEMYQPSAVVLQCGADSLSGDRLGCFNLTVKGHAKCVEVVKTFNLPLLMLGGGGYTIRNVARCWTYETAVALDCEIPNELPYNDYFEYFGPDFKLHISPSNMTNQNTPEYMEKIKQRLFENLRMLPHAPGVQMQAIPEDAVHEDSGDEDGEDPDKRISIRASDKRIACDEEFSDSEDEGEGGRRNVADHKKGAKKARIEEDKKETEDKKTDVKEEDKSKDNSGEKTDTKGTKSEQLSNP

A549 = assay: Growth inhibition of human A549 cells after 48 hrs by SRB assay; assay type: functional; details: Homo sapiens, A549, 48 h
In short: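 A549 cells were grown in RPMI 1640 with 10% FBS and 2 mM glutamine at 37 °C in 5% CO₂, then seeded in medium with 5% FBS. A 24 h TCA-fixed plate gave T₀. Cells were exposed to compound or DMSO for 48 h, fixed with 10% TCA and stained with 0.4% SRB; bound dye was solubilized in 10 mM Tris and read at 515 nm. GI₅₀ was the concentration halving net protein increase. At least three independent experiments.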

PC-3 = assay: cells; assay type: functional; details: Homo sapiens, PC-3, 48 h
[1] = target: T1, Protein deacetylase HDAC6 (Homo sapiens, UniProt Q9UBN7); assay: Inhibition of human recombinant HDAC6 after 30 mins by fluorometric assay
T1 sequence (Q9UBN7 whole entry): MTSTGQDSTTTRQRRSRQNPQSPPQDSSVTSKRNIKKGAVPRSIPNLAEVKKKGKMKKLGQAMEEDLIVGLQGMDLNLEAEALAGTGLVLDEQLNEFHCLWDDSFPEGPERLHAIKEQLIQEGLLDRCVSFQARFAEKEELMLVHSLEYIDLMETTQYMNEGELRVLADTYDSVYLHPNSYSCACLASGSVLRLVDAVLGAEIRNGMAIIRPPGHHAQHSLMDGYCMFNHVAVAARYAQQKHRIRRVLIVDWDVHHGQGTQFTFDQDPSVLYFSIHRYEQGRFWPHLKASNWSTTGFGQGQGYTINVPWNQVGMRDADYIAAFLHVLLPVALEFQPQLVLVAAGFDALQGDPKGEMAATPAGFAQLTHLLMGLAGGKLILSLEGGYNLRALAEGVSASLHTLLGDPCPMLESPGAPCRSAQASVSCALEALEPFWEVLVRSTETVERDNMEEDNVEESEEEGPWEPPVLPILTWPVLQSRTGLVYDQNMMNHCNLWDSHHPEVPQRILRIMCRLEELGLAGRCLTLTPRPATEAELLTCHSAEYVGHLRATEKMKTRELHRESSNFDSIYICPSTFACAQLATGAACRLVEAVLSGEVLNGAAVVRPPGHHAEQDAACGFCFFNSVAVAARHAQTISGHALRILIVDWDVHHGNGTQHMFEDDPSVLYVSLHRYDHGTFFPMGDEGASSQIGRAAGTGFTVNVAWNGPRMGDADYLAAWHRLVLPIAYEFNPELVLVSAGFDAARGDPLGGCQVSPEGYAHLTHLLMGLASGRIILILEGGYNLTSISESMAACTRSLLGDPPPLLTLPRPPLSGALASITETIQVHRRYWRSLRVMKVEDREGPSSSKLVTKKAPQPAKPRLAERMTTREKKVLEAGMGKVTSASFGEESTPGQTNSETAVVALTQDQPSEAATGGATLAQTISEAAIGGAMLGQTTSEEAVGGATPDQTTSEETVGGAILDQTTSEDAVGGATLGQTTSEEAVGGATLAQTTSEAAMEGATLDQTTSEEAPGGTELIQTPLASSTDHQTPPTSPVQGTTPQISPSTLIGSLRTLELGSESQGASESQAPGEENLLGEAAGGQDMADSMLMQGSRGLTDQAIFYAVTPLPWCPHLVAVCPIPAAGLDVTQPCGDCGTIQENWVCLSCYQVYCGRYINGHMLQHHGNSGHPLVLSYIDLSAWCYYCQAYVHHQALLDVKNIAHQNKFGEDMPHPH

Histone deacetylase 1 = Histone deacetylase 1 (Homo sapiens, UniProt Q13547); assay: Inhibition of human recombinant HDAC1 after 30 mins by fluorometric assay
Chain of Histone deacetylase 1 (Q13547 whole entry): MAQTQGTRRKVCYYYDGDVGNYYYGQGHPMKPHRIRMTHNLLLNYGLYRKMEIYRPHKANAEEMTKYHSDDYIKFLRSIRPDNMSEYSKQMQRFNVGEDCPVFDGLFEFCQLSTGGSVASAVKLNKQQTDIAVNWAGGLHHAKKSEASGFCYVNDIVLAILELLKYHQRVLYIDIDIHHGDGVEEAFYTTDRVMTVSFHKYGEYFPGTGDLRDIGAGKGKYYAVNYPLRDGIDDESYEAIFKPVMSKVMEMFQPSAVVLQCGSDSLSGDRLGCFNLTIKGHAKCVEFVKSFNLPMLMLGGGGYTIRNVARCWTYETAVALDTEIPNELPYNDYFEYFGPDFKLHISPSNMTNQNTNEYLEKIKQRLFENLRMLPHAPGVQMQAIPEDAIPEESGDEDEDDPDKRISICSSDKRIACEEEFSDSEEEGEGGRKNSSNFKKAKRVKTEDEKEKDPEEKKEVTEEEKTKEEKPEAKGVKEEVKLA

- IC50 (Histone deacetylase): 6.8 nM
- Ratio IC50 (Homo sapiens): 40
- GI50 (MDA-MB-231): 750 nM
- IC50 (Histone deacetylase 2): 362 nM
- GI50 (A549): 1180 nM
- GI50 (PC-3): 800 nM
- IC50 [1]: 3.3 nM
- IC50 (Histone deacetylase 1): 125 nM
Structure (SMILES): COc1ccc(S(=O)(=O)n2ccc3cc(/C=C/C(=O)NO)ccc32)cc1
- GI50 (cells): 550 nM
